Data as given in article PMC11564562 (Scientific Reports, 2024).

Tests used:
[1] = tested on: MCF-7 breast cancer cells; assay: MTT cytotoxicity assay, MCF-7; type: cell-based; settings: Homo sapiens, MCF7, 72 h, read-out: IC50 cytotoxicity against MCF-7 cells
Procedure, shortened: (§1)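 MTT assay: cells cultured at 37 °C in 5% CO2 with 10% FBS and penicillin/streptomycin, HeLa in DMEM and MCF-7 in RPMI 1640. Seeded at 5,000 cells/well and left to adhere 24 h, then exposed 72 h to 0.1, 1, 10 and 100 µM test compound, diluted from 10 mM DMSO stocks in medium. MTT (5 mg/mL) added for 3 h, formazan dissolved in DMSO, absorbance read. Blank-corrected % survival taken relative to untreated cells; IC50 calculated; mean ± SD, n = 3; doxorubicin as positive control.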

HeLa cells = assay: MTT cytotoxicity assay, HeLa; type: cell-based; settings: Homo sapiens, 72 h, read-out: IC50 cytotoxicity against HeLa cells
Procedure, shortened: as §1

[2] = tested on: Hsp90 protein level in MCF-7 cells; assay: Hsp90 protein level assay; type: cell-based, human; settings: 10 µM, control (untreated) cells 5.54 ng/mL
Procedure, shortened: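 Sandwich ELISA kit quantifying intracellular Hsp90 in MCF-7 cells against untreated cells. Standards and samples incubated 2 h at 37 °C, then biotinylated antibody 1 h at 37 °C, three washes, HRP-avidin 1 h at 37 °C, washes, TMB 15–30 min at 37 °C. Stop solution added and absorbance read at 450 nm. Experiment run in triplicate (n = 3); significance set at p < 0.05.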

C=CCNC1=C2C[C@@H](C)C[C@H](OC)[C@H](O)[C@@H](C)/C=C(\C)[C@H](OC(N)=O)[C@@H](OC)/C=C\C=C(/C)C(=O)NC(=CC1=O)C2=O [17-AAG, Tanespimycin, reference compound]
IC50 [1]: 0.1 µM

COc1ccc(-c2noc(N)c2C#N)c(OC)c1 [compound 1, 5-amino-(2,4-dimethoxyphenyl) isoxazole-4-carbonitrile]
IC50 (HeLa cells): 7.91 µM
IC50 [1]: 0.31 µM
Hsp90 protein level after treatment [2]: 4.85 ng/mL

COc1ccc(-c2noc(NC(=O)c3ccccc3)c2C#N)c(OC)c1 [compound 2, N-(4-cyano-3(2,4-dimethoxyphenyl)isoxazol-5-yl) benzamide]
IC50 (HeLa cells): > 100 µM
IC50 [1]: ≥ 100 µM

COc1ccc(-c2noc(NC(=O)c3ccc(Cl)cc3)c2C#N)c(OC)c1 [compound 3, N-(4-cyano-3-(2,4-dimethoxyphenyl)isoxazol-5-yl)-4-chlorobenzamide]
IC50 (HeLa cells): 3.61 µM
IC50 [1]: 68.3 µM

COc1ccc(-c2noc(NC(=O)c3ccc(C(F)(F)F)cc3)c2C#N)c(OC)c1 [compound 4, N-(4-cyano-3-(2,4-dimethoxyphenyl)isoxazol-5-yl)-4-(trifluoromethyl)benzamide]
IC50 (HeLa cells): 19.4 µM
IC50 [1]: 50.6 µM
Hsp90 protein level after treatment [2]: 2.81 ng/mL

COc1ccc(-c2noc(NC(=O)c3ccc(F)cc3)c2C#N)c(OC)c1 [compound 8, N-(4-cyano-3(2,4-dimethoxyphenyl)isoxazol-5-yl)-4-fluorobenzamide]
IC50 (HeLa cells): 31.9 µM
IC50 [1]: 54.1 µM
